Calls of active or inactive are those of the source. The rule behind the calls is not given here.
Columns and labels:
[1] = target: Tyrosine-protein kinase JAK3 (Homo sapiens) (UniProt P52333); assay: Binding affinity to wild-type human partial length JAK3 JH1 catalytic domain (I781 to S1124 residues) expressed in mammalian expression system assessed as residual binding level at 1 uM by Kinomescan method relative to control
[2] = target: Serine/threonine-protein kinase PLK1 (Homo sapiens) (UniProt P53350); assay: Binding affinity to wild-type human partial length PLK1 (A33 to F325 residues) expressed in mammalian expression system assessed as residual binding level at 1 uM by Kinomescan method relative to control
NCI-H1703 = assay: Cell cycle arrest in human NCI-H1703 cells assessed as accumulation at G0/G1 phase at 0.3 to 10 uM after 72 hrs in presence of PDGF-AA by propidium iodide/RNase staining-based flow cytometric analysis; type: functional
Outline: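 Cells treated with compound or DMSO for the stated periods, fixed overnight in 70% cold ethanol at −20 °C, stained with PI/RNase buffer, then analysed by flow cytometry for cell-cycle distribution. For NCI-H1703 stimulation, PDGF AA was used at 100 ng/mL.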

[3] = target: Non-receptor tyrosine-protein kinase TYK2 (Homo sapiens) (UniProt P29597); assay: Binding affinity to wild-type human partial length TYK2 JH2 pseudokinase domain (G556 to D888 residues) expressed in mammalian expression system assessed as residual binding level at 1 uM by Kinomescan method relative to control
[4] = target: LIM domain kinase 1 (Homo sapiens) (UniProt P53667); assay: Binding affinity to wild-type human full length LIMK1 (M1 to D647 residues) expressed in bacterial expression system assessed as residual binding level at 1 uM by Kinomescan method relative to control
Chain of LIM domain kinase 1 (Homo sapiens) (P53667 whole entry, looked up, the tested form may be a part): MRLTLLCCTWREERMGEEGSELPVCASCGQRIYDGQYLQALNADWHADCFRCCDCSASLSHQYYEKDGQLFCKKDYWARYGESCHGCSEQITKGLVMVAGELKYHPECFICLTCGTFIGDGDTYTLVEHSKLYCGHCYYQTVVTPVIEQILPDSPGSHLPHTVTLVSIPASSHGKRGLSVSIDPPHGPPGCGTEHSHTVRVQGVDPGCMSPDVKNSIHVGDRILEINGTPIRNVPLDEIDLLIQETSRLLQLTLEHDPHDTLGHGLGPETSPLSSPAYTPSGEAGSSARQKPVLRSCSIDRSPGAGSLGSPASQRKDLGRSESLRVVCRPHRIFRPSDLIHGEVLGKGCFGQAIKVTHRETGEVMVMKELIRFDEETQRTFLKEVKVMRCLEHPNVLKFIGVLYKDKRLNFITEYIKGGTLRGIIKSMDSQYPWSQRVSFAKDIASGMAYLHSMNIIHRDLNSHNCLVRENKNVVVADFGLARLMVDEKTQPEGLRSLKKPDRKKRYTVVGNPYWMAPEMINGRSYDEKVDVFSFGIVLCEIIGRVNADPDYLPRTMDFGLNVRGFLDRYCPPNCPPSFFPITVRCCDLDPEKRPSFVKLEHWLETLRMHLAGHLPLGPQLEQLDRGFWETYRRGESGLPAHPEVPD
Outline: (§1)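 Single-concentration (1 μM) competition-binding screen run by KINOMEscan against a panel of 468 purified kinases and mutants. The read-out is the relative binding activity of the test compound to each kinase.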

[5] = target: Microtubule-associated serine/threonine-protein kinase 1 (Homo sapiens) (UniProt Q9Y2H9); assay: Binding affinity to wild-type human partial length MAST1 (S346 to V730 residues) expressed in mammalian expression system assessed as residual binding level at 1 uM by Kinomescan method relative to control
Chain of Microtubule-associated serine/threonine-protein kinase 1 (Homo sapiens) (Q9Y2H9 whole entry, looked up, the tested form may be a part): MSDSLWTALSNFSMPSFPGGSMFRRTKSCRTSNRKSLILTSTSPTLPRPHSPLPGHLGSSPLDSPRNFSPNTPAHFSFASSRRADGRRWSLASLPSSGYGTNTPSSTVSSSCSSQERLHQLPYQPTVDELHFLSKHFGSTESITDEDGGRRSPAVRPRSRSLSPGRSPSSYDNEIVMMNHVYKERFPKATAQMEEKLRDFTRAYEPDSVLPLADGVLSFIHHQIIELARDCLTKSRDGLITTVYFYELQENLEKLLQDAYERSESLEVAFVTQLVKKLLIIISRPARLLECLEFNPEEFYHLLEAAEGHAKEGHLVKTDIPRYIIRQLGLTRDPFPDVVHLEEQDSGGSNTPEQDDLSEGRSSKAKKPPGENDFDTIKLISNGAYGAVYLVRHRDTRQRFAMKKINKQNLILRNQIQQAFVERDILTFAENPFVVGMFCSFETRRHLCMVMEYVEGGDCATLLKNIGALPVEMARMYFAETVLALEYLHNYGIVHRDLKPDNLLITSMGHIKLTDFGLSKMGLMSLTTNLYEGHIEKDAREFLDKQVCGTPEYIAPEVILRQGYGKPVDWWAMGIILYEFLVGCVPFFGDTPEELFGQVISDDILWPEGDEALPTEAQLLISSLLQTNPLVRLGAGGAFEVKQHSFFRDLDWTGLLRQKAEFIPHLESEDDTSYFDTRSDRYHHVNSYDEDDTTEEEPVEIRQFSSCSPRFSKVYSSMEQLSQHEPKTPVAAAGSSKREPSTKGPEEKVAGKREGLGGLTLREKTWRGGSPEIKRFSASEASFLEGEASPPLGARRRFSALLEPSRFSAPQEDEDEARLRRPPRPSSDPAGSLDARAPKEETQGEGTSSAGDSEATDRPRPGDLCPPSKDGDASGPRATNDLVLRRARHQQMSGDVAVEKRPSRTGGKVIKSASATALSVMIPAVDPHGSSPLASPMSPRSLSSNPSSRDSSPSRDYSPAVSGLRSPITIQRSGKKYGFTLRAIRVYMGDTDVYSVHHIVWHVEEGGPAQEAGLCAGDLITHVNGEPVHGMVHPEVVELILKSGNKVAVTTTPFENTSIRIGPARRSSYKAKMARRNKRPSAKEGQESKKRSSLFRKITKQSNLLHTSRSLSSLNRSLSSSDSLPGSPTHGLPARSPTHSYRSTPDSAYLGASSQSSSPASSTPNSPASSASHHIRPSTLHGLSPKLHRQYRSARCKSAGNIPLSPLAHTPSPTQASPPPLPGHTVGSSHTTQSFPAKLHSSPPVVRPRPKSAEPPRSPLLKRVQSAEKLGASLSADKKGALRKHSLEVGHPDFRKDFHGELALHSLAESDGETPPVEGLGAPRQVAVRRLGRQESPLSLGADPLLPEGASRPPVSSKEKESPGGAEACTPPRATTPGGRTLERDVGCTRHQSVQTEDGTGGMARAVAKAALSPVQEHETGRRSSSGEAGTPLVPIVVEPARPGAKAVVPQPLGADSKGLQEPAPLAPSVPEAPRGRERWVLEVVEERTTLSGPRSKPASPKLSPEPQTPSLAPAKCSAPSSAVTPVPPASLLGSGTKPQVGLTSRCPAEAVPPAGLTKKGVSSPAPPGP

[6] = target: Protein kinase C eta type (Homo sapiens) (UniProt P24723); assay: Binding affinity to wild-type human partial length PRKCH (S324 to P683 residues) expressed in bacterial expression system assessed as residual binding level at 1 uM by Kinomescan method relative to control
[7] = target: Serine/threonine-protein kinase BRSK1 (Homo sapiens) (UniProt Q8TDC3); assay: Binding affinity to wild-type human partial length BRSK1 (M1 to E754 residues) expressed in bacterial expression system assessed as residual binding level at 1 uM by Kinomescan method relative to control
Chain of Serine/threonine-protein kinase BRSK1 (Homo sapiens) (Q8TDC3 whole entry, the tested form may be a part): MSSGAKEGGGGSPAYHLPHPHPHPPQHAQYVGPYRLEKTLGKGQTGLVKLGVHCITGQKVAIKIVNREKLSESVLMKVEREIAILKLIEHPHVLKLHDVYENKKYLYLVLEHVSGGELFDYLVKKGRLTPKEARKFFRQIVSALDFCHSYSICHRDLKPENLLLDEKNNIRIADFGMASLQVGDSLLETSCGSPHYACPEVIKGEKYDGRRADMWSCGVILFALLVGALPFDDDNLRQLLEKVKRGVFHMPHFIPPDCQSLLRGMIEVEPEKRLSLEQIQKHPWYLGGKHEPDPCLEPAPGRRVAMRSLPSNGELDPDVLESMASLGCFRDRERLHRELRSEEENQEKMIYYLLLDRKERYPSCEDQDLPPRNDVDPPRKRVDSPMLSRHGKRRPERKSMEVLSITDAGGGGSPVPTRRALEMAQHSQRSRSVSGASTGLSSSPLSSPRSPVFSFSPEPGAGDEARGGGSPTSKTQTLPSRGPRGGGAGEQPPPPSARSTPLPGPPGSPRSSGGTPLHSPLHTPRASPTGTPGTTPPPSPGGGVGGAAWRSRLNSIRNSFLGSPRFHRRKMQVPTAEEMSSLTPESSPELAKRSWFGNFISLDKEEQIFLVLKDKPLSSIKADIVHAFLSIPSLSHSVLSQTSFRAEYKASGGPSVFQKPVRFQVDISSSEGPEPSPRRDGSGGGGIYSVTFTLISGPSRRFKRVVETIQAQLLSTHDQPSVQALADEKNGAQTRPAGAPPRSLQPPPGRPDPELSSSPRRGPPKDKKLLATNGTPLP

[8] = Cmax in Sprague-Dawley rat at 10 mg/kg, po; type: ADME, organism-based; parameters: dose 10 mg/kg, route oral; details: in vivo
Outline: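 Male Sprague-Dawley rats, 6–8 weeks old and fasted overnight, dosed IV at 1 mg/kg or PO at 10 mg/kg. Formulation was 5% DMSO/40% PEG400/55% saline (1 mg/mL). Jugular blood collected on heparin from 1 min to 8 h (IV) or 5 min to 24 h (PO). Plasma separated by centrifugation at 2–8 °C and stored at −80 °C.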

[9] = test system: Tyrosine-protein kinase ABL1 (Homo sapiens), P00519 [Q252H]; assay: Binding affinity to human phosphorylated ABL1 Q252H mutant expressed in mammalian expression system assessed as residual binding level at 1 uM by Kinomescan method relative to control; outline: as §1
[10] = target: Mitogen-activated protein kinase kinase kinase 15 (Homo sapiens) (UniProt Q6ZN16); assay: Binding affinity to wild-type human partial length MAP3K15 (T625 to L932 residues) expressed in mammalian expression system assessed as residual binding level at 1 uM by Kinomescan method relative to control
[11] = target: Dual specificity mitogen-activated protein kinase kinase 4 (Homo sapiens) (UniProt P45985); assay: Binding affinity to wild-type human partial length MEK4 (S84 to D399 residues) expressed in mammalian expression system assessed as residual binding level at 1 uM by Kinomescan method relative to control
Chain of Dual specificity mitogen-activated protein kinase kinase 4 (Homo sapiens) (P45985 whole entry, the tested form may be a part): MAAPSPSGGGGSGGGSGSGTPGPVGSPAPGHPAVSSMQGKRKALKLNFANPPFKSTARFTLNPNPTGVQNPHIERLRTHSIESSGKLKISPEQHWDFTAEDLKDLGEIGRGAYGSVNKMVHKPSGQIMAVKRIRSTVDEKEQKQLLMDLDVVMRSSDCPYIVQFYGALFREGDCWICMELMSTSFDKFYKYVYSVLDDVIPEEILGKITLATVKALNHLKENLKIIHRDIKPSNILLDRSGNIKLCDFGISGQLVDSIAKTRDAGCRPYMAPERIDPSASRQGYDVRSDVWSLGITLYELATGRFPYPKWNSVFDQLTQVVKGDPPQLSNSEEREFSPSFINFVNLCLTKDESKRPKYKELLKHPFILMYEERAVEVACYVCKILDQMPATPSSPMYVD

[12] = target: Serine/threonine-protein kinase ULK1 (Homo sapiens) (UniProt O75385); assay: Binding affinity to wild-type human partial length ULK1 (M1 to T309 residues) expressed in mammalian expression system assessed as residual binding level at 1 uM by Kinomescan method relative to control
[13] = target: Fibroblast growth factor receptor 1 (Homo sapiens) (UniProt P11362); assay: Binding affinity to wild-type human partial length FGFR1 (P357 to V669 residues) expressed in bacterial expression system assessed as residual binding level at 1 uM by Kinomescan method relative to control
[14] = target: Proto-oncogene tyrosine-protein kinase receptor Ret (Homo sapiens) (UniProt P07949); assay: Binding affinity to wild-type human partial length RET (E713 to D1014 residues) expressed in bacterial expression system assessed as residual binding level at 1 uM by Kinomescan method relative to control
[15] = target: G protein-coupled receptor kinase 4 (Homo sapiens) (UniProt P32298); assay: Binding affinity to wild-type human full length GRK4 (M1 to C578 residues) expressed in bacterial expression system assessed as residual binding level at 1 uM by Kinomescan method relative to control; outline: as §1
[16] = target: Serine/threonine-protein kinase PRP4 homolog (Homo sapiens) (UniProt Q13523); assay: Binding affinity to wild-type human partial length PRP4 (D657 to I1007 residues) expressed in bacterial expression system assessed as residual binding level at 1 uM by Kinomescan method relative to control
[17] = target: STE20/SPS1-related proline-alanine-rich protein kinase (Homo sapiens) (UniProt Q9UEW8); assay: Binding affinity to wild-type human partial length STK39 (P43 to I357 residues) expressed in mammalian expression system assessed as residual binding level at 1 uM by Kinomescan method relative to control
[18] = target: Activated CDC42 kinase 1 (Homo sapiens) (UniProt Q07912); assay: Binding affinity to wild-type human partial length TNK2 (S159 to D474 residues) expressed in bacterial expression system assessed as residual binding level at 1 uM by Kinomescan method relative to control
Chain of Activated CDC42 kinase 1 (Homo sapiens) (Q07912 whole entry, looked up, the tested form may be a part): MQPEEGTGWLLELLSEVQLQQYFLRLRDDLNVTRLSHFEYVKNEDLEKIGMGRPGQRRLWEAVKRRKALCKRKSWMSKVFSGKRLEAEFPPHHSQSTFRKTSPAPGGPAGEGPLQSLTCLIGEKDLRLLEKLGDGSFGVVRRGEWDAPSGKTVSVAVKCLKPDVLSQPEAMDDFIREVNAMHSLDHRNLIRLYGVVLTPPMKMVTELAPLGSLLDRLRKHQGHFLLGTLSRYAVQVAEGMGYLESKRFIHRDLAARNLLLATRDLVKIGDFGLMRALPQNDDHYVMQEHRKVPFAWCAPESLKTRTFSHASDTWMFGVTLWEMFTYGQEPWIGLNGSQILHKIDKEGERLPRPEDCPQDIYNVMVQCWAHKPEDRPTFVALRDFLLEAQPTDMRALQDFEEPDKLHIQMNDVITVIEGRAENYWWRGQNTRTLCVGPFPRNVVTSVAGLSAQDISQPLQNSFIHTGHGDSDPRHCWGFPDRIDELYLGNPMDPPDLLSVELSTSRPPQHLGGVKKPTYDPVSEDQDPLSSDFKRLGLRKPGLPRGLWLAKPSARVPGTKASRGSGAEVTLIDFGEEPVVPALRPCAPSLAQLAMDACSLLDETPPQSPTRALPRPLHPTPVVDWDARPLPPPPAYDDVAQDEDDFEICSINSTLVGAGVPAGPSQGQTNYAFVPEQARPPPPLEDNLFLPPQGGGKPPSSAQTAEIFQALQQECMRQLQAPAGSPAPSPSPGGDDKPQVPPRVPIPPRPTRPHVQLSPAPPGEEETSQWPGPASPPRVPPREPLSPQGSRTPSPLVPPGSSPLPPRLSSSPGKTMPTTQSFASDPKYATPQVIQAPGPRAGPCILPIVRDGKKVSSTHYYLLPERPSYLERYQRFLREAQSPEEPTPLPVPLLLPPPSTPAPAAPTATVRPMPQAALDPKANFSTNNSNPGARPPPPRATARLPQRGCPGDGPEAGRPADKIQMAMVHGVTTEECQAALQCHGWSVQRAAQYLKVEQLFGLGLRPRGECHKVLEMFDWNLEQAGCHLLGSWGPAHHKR

[19] = target: NUAK family SNF1-like kinase 1 (Homo sapiens) (UniProt O60285); assay: Binding affinity to wild-type human partial length ARK5 (E25 to I332 residues) expressed in bacterial expression system assessed as residual binding level at 1 uM by Kinomescan method relative to control
Chain of NUAK family SNF1-like kinase 1 (Homo sapiens) (O60285 whole entry, the tested form may be a part): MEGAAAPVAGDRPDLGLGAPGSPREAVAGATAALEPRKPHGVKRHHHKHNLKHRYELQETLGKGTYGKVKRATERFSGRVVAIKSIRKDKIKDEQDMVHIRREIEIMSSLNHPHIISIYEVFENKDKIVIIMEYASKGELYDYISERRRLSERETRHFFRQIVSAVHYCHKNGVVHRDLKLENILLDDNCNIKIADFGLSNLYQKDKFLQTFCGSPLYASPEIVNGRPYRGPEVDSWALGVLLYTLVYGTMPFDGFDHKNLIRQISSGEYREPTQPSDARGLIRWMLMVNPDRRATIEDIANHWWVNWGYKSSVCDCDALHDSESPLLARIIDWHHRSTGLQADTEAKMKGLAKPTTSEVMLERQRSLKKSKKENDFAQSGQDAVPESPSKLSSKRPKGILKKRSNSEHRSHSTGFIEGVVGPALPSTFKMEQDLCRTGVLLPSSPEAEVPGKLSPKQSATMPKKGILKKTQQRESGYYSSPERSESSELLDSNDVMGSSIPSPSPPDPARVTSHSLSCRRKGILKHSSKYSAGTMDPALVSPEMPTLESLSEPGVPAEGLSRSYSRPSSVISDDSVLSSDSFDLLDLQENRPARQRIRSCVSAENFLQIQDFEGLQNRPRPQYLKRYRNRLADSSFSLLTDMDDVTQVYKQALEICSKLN
Outline: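 Single-concentration KINOMEscan (DiscoverX) binding screen at 1 μM against a panel of 468 purified kinases and mutants. The read-out is binding relative to control.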

[20] = target: Serine/threonine-protein kinase 4 (Homo sapiens) (UniProt Q13043); assay: Binding affinity to wild-type human full length MST1 (M1 to F487 residues) expressed in bacterial expression system assessed as residual binding level at 1 uM by Kinomescan method relative to control
Outline: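 KINOMEscan competition binding against 468 purified kinases/mutants, test compound at 1 µM; residual binding relative to control.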

Cc1ccc(NC(=O)c2ccc(CN(CCN(C)C)C(=O)c3cccnc3)cc2)cc1Nc1nccc(-c2cccnc2)n1
Activity [1]: 100%
Activity [2]: 100%
Activity (NCI-H1703): Active
Activity [3]: 91%
Activity [4]: 100%
Activity [5]: 100%
Activity [6]: 86%
Activity [7]: 93%
Cmax [8]: 28.9 ng/mL
Activity [9]: 100%
Activity [10]: 100%
Activity [11]: 100%
Activity [12]: 100%
Activity [13]: 98%
Activity [14]: 80%
Activity [15]: 88%
Activity [16]: 100%
Activity [17]: 90%
Activity [18]: 88%
Activity [19]: 93%
Activity [20]: 79%
